From ChEMBL document CHEMBL4011654, “Mitochondria-Targeted Lupane Triterpenoid Derivatives and Their Selective Apoptosis-Inducing Anticancer Mechanisms” (J Med Chem, 2017) come the findings set out here.

pIC50: −log10 of the molar value. Calls of active or inactive are those of the source. No cut-off for these calls is given here.

Assay [1] deals with K562. Briefly: Induction of apoptosis in human K562 cells assessed as upregulation of cleaved PARP up to 4 uM after 48 hrs by Western blot analysis. Type of assay: functional, cell-based.
In assay [2] the test system is K562. In words: Antitumor activity against CM-Dil-labeled human K562 cells xenografted in wild-type zebrafish embryos assessed as tumor growth inhibition at 1 to 10 ug/ml measured after 48 hrs by confocal microscopic analysis. Type of assay: functional, cell-based. A digest of the protocol: (§1)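 K562 cells labelled with CM-Dil, suspended in FBS-free medium at (1 × 107)/mL and microinjected into wild-type zebrafish embryos kept at 28 °C in embryonic medium. After 4 h, embryos with the same injection spot were pooled at 15−20 per well and exposed to compound; Taxol served as positive control. At 48 h, confocal imaging gave fluorescent area (migration) and fluorescence intensity (cell number); n = 15.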
(Xenograft models place foreign cells or tissue in a host animal.)

Assay [3] concerns K562. In words: Induction of mitochondrial membrane depolarization in human K562 cells assessed as cell with intact mitochondrial membrane potential at 1 uM after 48 hrs by JC-1 staining based flow cytometric analysis (reference value: 97.63 to 97.67%). It counts as functional. A digest of the protocol: (§2)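 K562 seeded at 4 × 10^5 cells/well, after 12 h treated 48 h. Cells washed in ice-cold PBS, loaded with JC-1 ([…]) at 37 °C for 15 min, rinsed, and analysed by flow cytometry (% cells with red aggregates) and fluorescence microscopy (red aggregates vs green monomers).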
A general note: Flow cytometry measures light scatter and fluorescence of single cells or particles in a stream.

Assay [4] has as its system K562. In words: Induction of mitochondrial membrane depolarization in human K562 cells assessed as cells with intact mitochondrial membrane potential at 4 uM after 48 hrs by JC-1 staining based flow cytometric analysis (reference value: 97.63 to 97.67%). Type of assay: functional.
Assay [5] deals with K562. In words: Induction of apoptosis in human K562 cells assessed as early apoptotic cells at 0.4 uM after 48 hrs by Annexin V-FITC/propidium iodide-staining based flow cytometric analysis (reference value: 0.92 to 1.45%). Type of assay: functional. A digest of the protocol: (§3)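 K562 seeded at 4 × 10^5 cells/well, 12 h, then exposed 48 h. Cells washed in ice-cold PBS, suspended in binding buffer, stained with annexin V-FITC and PI for 15 min at room temperature in the dark, and read by flow cytometry within 1 h. Cells counted as early/late apoptotic as % of total; n = 3.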

Assay [6] concerns K562. Briefly: Induction of apoptosis in human K562 cells assessed as necrotic cells at 1.2 uM after 48 hrs by Annexin V-FITC/propidium iodide-staining based flow cytometric analysis (reference value: 0.13 to 0.27%). Type of assay: functional. An outline of the steps: as §3
Assay [7] concerns K562. In words: Cytotoxicity against human K562 cells assessed as cell growth inhibition after 48 hrs by MTT assay. Type of assay: functional, cell-based. The following applies: K562, 48 h. An outline of the steps: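 Suspension cells seeded at 5000/well (HL-60 in IMDM, K562 in RPMI, both with 10% FBS) and treated. MTT then added for 4 h at 37 °C; plates centrifuged at 3000 rpm for 30 min, medium removed, DMSO added, OD570 read. IC50 taken as concentration giving 50% growth inhibition; triplicate.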
On the technique in general: Tetrazolium assays rely on reduction of a dye to a coloured formazan, in cell work by metabolically active cells.

The subject of assay [8] is K562. Briefly: Induction of apoptosis in human K562 cells assessed as caspase-3 activation at 4 uM after 48 hrs by Western blot analysis relative to control. It counts as functional. An outline of the steps: (§4)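 K562 treated 48 h, then lysed on ice for 30 min; cytosolic and mitochondrial fractions isolated by kit where needed, protein measured by BCA. 60 μg/lane run on SDS-PAGE, transferred to PVDF, blocked in 5% milk/TBST for 4 h. Probed for cytochrome c, caspase-9, caspase-3 (total/cleaved), PARP; alkaline phosphatase secondary.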

Assay [9] relates to K562. Briefly: Decrease in mitochondrial membrane potential in human K562 cells after 48 hrs by JC-1 staining based flow cytometry. Type of assay: functional, cell-based. An outline of the steps:
as §2

In assay [10] the test system is K562. In words: Antitumor activity against CM-Dil-labeled human K562 cells xenografted in wild-type zebrafish embryos assessed as reduction in cell migration at 1 to 2 ug/ml measured after 48 hrs by confocal microscopic analysis. It counts as functional, cell-based. An outline of the steps: as §1
Assay [11] has as its system K562. In words: Induction of apoptosis in human K562 cells assessed as viable cells at 0.4 uM after 48 hrs by Annexin V-FITC/propidium iodide-staining based flow cytometric analysis (reference value: 95.75 to 96.56%). Type of assay: functional. The following applies: K562, 48 h, read-out: Activity. A digest of the protocol: as §3
Assay [12] concerns K562. Briefly: Induction of apoptosis in human K562 cells assessed as decrease in cytochrome c level in mitochondria up to 4 uM after 48 hrs by Western blot analysis. It counts as functional, cell-based. A digest of the protocol:
as §4

The pIC50 is −log10 of the IC50, conventionally taken in molar units.

Turning to `C=C(C)[C@@H]1CC[C@]2(COC(=O)CCCC[P+](c3ccccc3)(c3ccccc3)c3ccccc3)CC[C@]3(C)[C@H](CC[C@@H]4[C@@]5(C)CC[C@H](O)C(C)(C)[C@@H]5CC[C@]43C)[C@@H]12.[Br-]`, the outcome with K562 [1], in the assay with K562 [10] and in the assay on K562 [12] was Active. For the same compound, the TGI entry with K562 [2] is “Active”. Further, the Activity in the assay with K562 [3] is 93.08%; in the assay on K562 [4], 38.18%; with K562 [5], 6.68%; in the assay with K562 [6], 4.41%; in the assay on K562 [9], “Dose-dependent effect”. Also, the pIC50 in the assay on K562 [7] was 6.24. The “fold change (FC)” value in the assay on K562 [8] is listed as 2.1. For the same compound, the viability at 0.4 µM in the assay with K562 [11] is 88.1%.
